Experimental data pooled from the literature.
Protocols differ between the studies behind these lines.
Observed: cell growth or viability

CCOC(=O)CC1SC(=NN=C2CCCc3ccccc32)NC1=O (centres unmarked) — CC50 (LLC-MK2; MTT; 96 h; pH 7.2): 280 µM
CCOC(=O)c1cnc2ccc(-c3ccc(C(C)C)cc3)cc2c1 — CC50 (RD; ATP luminescence; 72 h): > 2.5 µM
CCN(CC)c1ccc(C(=O)NCCc2c(C)[nH]c3ccccc23)cc1 — CC50 (C6 glioma): < 500 µM
Cc1cn([C@H]2C[C@H](N=[N+]=[N-])[C@@H](CO)O2)c(=O)[nH]c1=O — CC50 (Caco-2; crystal violet; 72 h): 56.1 µM
CCOC(=O)c1csc(NN=Cc2cccc(OC)c2)n1 — CC50 (LLC-MK2; MTT; 96 h; pH 7.2): 641 µM
Cc1cc2ccccc2n1CCNC(=O)c1ccc(N2CCOCC2)c(F)c1 — CC50 (C6 glioma): < 500 µM
CN1CCc2c(c3ccccc3n2Cc2ccc(C(=O)NO)cc2)C1 — CC50 (LLC-MK2; MTS; 48 h): > 20 µM
CCC[C@H](NC(=O)[C@H](CC1CCCCC1)NC(=O)[C@@H](NC(=O)CC12CC3CC(CC(C3)C1)C2)C(C)(C)C)C(=O)C(=O)NC1CC1 — CC50 (RD; neutral red): < 2 µM
O=c1[nH]cc(F)c(=O)[nH]1 — CC50 (Caco-2; crystal violet; 72 h): 390 µM
O=C(CCCCCCC(=O)Nc1ccccc1)NO — CC50 (LLC-MK2; MTS; 48 h): 5.94 µM
CCOC(=O)c1csc(NN=C(C)c2ccccc2)n1 — CC50 (LLC-MK2; MTT; 96 h; pH 7.2): 292 µM
CCC[C@H](NC(=O)[C@@H](NC(=O)[C@@H](NC(=O)CC12CC3CC(CC(C3)C1)C2)C(C)(C)C)C1CCCCC1)C(=O)C(=O)NC1CC1 — CC50 (RD; neutral red): < 2 µM
CCc1nc(-c2cnc3ccc(-c4ccccc4N)cc3c2)no1 — CC50 (RD; ATP luminescence; 72 h): 21 µM
CCOC(=O)CC1SC(=NN=Cc2cccc(O)c2)NC1=O (centres unmarked) — CC50 (LLC-MK2; MTT; 96 h; pH 7.2): 614 µM
